Experimental data: ChEMBL document CHEMBL5150059, “Transcriptional Inhibition of MicroRNA miR-122 by Small Molecules Reduces Hepatitis C Virus Replication in Liver Cells” (J Med Chem, 2022)
The source made the active and inactive calls. The calls are words filed in the database; no cut-off is given here.

How the values were obtained:
microRNA 122 [1] = assay: Inhibition of miR-122 in human Huh-7 cells expressing renilla luciferase gene assessed as relative luciferase unit after 48 hrs by dual luciferase assay relative to control; assay type: cell-based; parameters: concentration or dose not given beside the values
How it was run: (§1)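 Huh7-miR122 stable line (miR-122 site in the Renilla luciferase 3′ UTR, kept in 500 μg/mL G418), seeded 15,000/well. After overnight incubation, treated 48 h with compound or DMSO (0.1% final) in triplicate. Renilla and firefly read by dual luciferase; Renilla normalized to firefly. Dose–response used for EC50.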

Renilla = assay: Inhibition of recombinant renilla luciferase at 10 uM using coelenterazine as substrate incubated for 10 mins by luminescence based microplate reader analysis relative to control; values are per cent of control
[2] = Effect on non-miR-122 pathway in human Huh-7 cells harboring psi-check empty vector assessed as increase in luminescence at 10 uM after 48 hrs by dual luciferase assay relative to control; assay type: functional
How it was run: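 Huh7 cells transfected with psiCHECK-empty reporter (miR-122 site replaced by a non-targeted linker) for 2 h. Medium then replaced with compound at 10 μM or DMSO (0.1% final), in triplicate. Renilla/firefly read by dual luciferase after 48 h, normalized to DMSO. At least three independent experiments, mean ± SD.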

Huh-7 [3] = assay: Inhibition of pGL3-miR-122 (unknown origin) promotor activity transfected in Huh-7 cells harboring HNF3beta mutant assessed as reduction in luciferase activity at 25 uM after 48 hrs by Bright-glo luciferase assay; assay type: cell-based
How it was run: (§2)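 Huh7 cells transfected 3 h with pGL3-miR122 promoter–firefly reporter, parent or with transcription-factor site mutated/deleted. Then treated 48 h with 25 μM compound or 0.1% DMSO, in triplicate. Read by Bright-Glo luminescence; XTT viability assayed in parallel. Luminescence divided by viability, normalized to DMSO per reporter. Three independent experiments.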

microRNA 122 [4] = assay: Inhibition of miR-122 in human Huh-7 cells assessed as reduction in mature miR-122 levels at 25 uM after 48 hrs by RT-qPCR analysis; assay type: cell-based
How it was run: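 Huh7 cells treated 48 h with 25 μM compound or 0.1% DMSO, then total RNA isolated. 15 ng reverse-transcribed with TaqMan miRNA RT primers for miR-122 or RNU19. TaqMan qPCR run over 40 cycles in triplicate. Relative level from 2^−ΔΔCt versus RNU19 and DMSO. Three independent experiments.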

Hepatitis C virus = assay: Antiviral activity against HCV infected in human Huh7.5 cells assessed as reduction in viral RNA expression at 10 uM pretreated for 1 hr followed by viral infection and measured after 48 hrs by RT-qPCR analysis; assay type: functional, Hepacivirus hominis; parameters: scale not given: the % may be the effect or the level left; details: time 49 hrs
How it was run: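 Huh7.5 cells pretreated 1 h with compound (10 μM) or DMSO, then infected with HCV (MOI 0.5) in compound-containing DMEM; medium replaced with compound medium at 5 h post-infection. At 48 h post-infection, RNA extracted. HCV and 18S RNA copy numbers quantified by RT-qPCR against standards. HCV RNA normalized to 18S, then to DMSO control.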

Huh-7 [5] = assay: Inhibition of pGL3-miR-122 (unknown origin) promotor activity transfected in human Huh-7 cells at 25 uM after 48 hrs by Bright-glo luciferase assay; assay type: cell-based; how it was run: as §2
microRNA 122 [6] = assay: Inhibition of miR-122 in human Huh-7 cells assessed as reduction in E-cadherin expression at 25 uM incubated for 48 hrs by Western blot analysis; assay type: cell-based
How it was run: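 Huh7 cells treated 48 h at 37 °C with compound or DMSO (0.1% final), then lysed and run on 10% SDS-PAGE. Transferred to PVDF, blocked in 5% BSA/TBST. Probed overnight at 4 °C with anti-E-cadherin or anti-GAPDH (1:1000), then HRP anti-rabbit (1:2500), and detected by chemiluminescence. GAPDH used as internal control.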

Huh-7 [7] = assay: Cytotoxicity against human Huh-7 cells assessed as reduction in cell viability at 10 to 25 uM after 48 hrs by XTT assay; assay type: toxicity, cell-based; details: huh-7, 48 h, dose 10-25 µM
How it was run: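 Huh7 cells given compound for 48 h, then XTT reagent activated with menadione. Absorbance at 450 nm minus 630 nm read immediately and after 4 h; viability taken as the difference between the two readings.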

Huh-7 [8] = assay: Inhibition of pGL3-miR-122 (unknown origin) promotor activity transfected in Huh-7 cells harboring HNF1alpha mutant assessed as reduction in luciferase activity at 25 uM after 48 hrs by Bright-glo luciferase assay; assay type: cell-based; how it was run: as §2
Huh-7 [9] = assay: Inhibition of pGL3-miR-122 (unknown origin) promotor activity transfected in Huh-7 cells harboring AP-1 mutant assessed as reduction in luciferase activity at 25 uM after 48 hrs by Bright-glo luciferase assay; assay type: cell-based; how it was run: as §2
Huh-7 [10] = assay: Inhibition of pGL3-miR-122 (unknown origin) promotor activity transfected in Huh-7 cells harboring HNF4alpha mutant by measuring reversal of mir-122 activity at 25 uM after 48 hrs by Bright-glo luciferase assay; assay type: cell-based; how it was run: as §2
[11] = Binding affinity to recombinant C-terminal His-tagged […] (147 to 377 residues) (unknown origin) expressed in Escherichia coli by spectrofluorometer analysis; parameters: species or system Homo sapiens
How it was run: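 His-tagged HNF4α ligand-binding domain (aa 147–377) expressed and purified from E. coli. 200 nM protein in PBS pH 7.4 titrated with increasing compound at 25 °C. Intrinsic Trp/Tyr fluorescence read at 330 nm (excitation 280 nm), corrected for buffer and ligand alone. Intensity change versus concentration fitted to Hill equation for KD. Two independent experiments.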

microRNA 122 [12] = assay: Inhibition of miR-122 in human Huh-7 cells assessed as reduction in primary miR-122 expression at 25 uM incubated for 48 hrs by RT-qPCR analysis; assay type: cell-based
How it was run: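 Huh7 cells treated 48 h with 25 μM compound or 0.1% DMSO. 50 ng total RNA reverse-transcribed with iScript. TaqMan qPCR run for pri-miR-122 and GAPDH in triplicate. Relative level from 2^−ΔΔCt normalized to GAPDH and DMSO. Three independent experiments.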

microRNA 122 [13] = assay: Inhibition of miR-122 in human Huh-7 cells expressing renilla luciferase gene after 48 hrs by dual luciferase assay; assay type: cell-based; how it was run: as §1
Huh-7 [14] = assay: Inhibition of pGL3-miR-122 (unknown origin) promotor activity transfected in Huh-7 cells harboring HNF6 mutant assessed as reduction in luciferase activity at 25 uM after 48 hrs by Bright-glo luciferase assay; assay type: cell-based; how it was run: as §2
HEK293 = assay: Inhibition of […] (unknown origin) transfected in HEK293 cells coexpressing CYP26A1 assessed as reduction in luciferase expression at 25 uM after 48 hrs dual luciferase assay; assay type: cell-based; details: Homo sapiens
How it was run: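 HEK293T cells (no endogenous HNF4α) co-transfected for 4 h with CYP26A1 promoter–firefly luciferase reporter, HNF4α expression plasmid and Renilla control plasmid. Then treated 48 h with 25 μM compound or DMSO (0.25% final). Read by dual luciferase assay, normalized to DMSO.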

Work on `COc1cc(C)c(C(C)C)cc1S(=O)(=O)n1ccc(C)c1` yielded an Activity (microRNA 122 [1]) of 57% and a residual activity (Renilla) of 87%.
`COc1cc(C)c(C(C)C)cc1S(=O)(=O)Nc1cccc(C)n1` gave an Activity (microRNA 122 [1]) of 89% and a residual activity (Renilla) of 2%.
In the case of `COc1cc(C)c(C(C)C)cc1S(=O)(=O)n1ccc(C)n1`, the Activity (microRNA 122 [1]) is reported as 44%.
For `CCc1nccn1S(=O)(=O)c1cc(C(C)C)c(C)cc1OC`, the Activity (microRNA 122 [1]) was 40%.
Work on `CCNS(=O)(=O)c1cc(C(C)C)c(C)cc1OC` yielded an Activity (microRNA 122 [1]) of 42%.
Work on `COc1cc(C)c(C(C)C)cc1S(=O)(=O)n1ccnc1` yielded an Activity (microRNA 122 [1]) of 33%.
With `COc1cc(C)c(C(C)C)cc1S(=O)(=O)Nc1ncccc1C` the Activity (microRNA 122 [1]) was 135% and the residual activity (Renilla) was 17%.
For `COc1cc(C)ccc1S(=O)(=O)n1cnc(C)c1`, the Activity (microRNA 122 [1]) was 24% and the residual activity (Renilla) was 80%.
Work on `COc1cc(C)c(C(C)C)cc1S(=O)(=O)N(C)c1cccc(C)c1` yielded an Activity (microRNA 122 [1]) of 122%, a residual activity (Renilla) of 78% and an Activity [2] of 103%.
In the case of `COc1cc(C)c(C(C)C)cc1S(=O)(=O)Nc1ccccc1C`, the Activity (microRNA 122 [1]) is reported as 32%.
With `COc1cc(C)c(C(C)C)cc1S(=O)(=O)n1cccc1` the Activity (microRNA 122 [1]) was 29%.
`COc1cc(C)c(C(C)C)cc1S(=O)(=O)n1cnc(Cl)c1Cl` gave an Activity (microRNA 122 [1]) of 4%.
With `COc1cc(C)c(C(C)C)cc1S(=O)(=O)n1cnc2ccccc21` the Activity (microRNA 122 [1]) was 75% and the residual activity (Renilla) was 45%.
`COc1cc(C)c(C(C)C)cc1S(=O)(=O)n1cnc(C)c1` showed an Activity (microRNA 122 [1]) of 100%, a residual activity (Renilla) of 80% and an Activity [2] of 127%.
Work on `COc1cc(C)c(C(C)C)cc1S(=O)(=O)N(C)c1ccccn1` yielded an Activity (microRNA 122 [1]) of 89%, a residual activity (Renilla) of 100% and an Activity [2] of 88%.
With `COc1cc(C)c(C(C)C)cc1S(=O)(=O)N(C)c1ccccc1C` the inhibition (Huh-7 [3]) was “Active”, the inhibition (microRNA 122 [4]) was 38% and the Activity (Hepatitis C virus) was 88%. The Activity (Huh-7 [5]) was “Active”, the inhibition (microRNA 122 [6]) was “Active” and the Activity (Huh-7 [7]) was “Non-Toxic”. The inhibition (Huh-7 [8]) was “Active”, the Activity (microRNA 122 [1]) was 104% and the residual activity (Renilla) was 100%. The inhibition (Huh-7 [9]) was “Active”, the Activity [2] was 90% and the inhibition (Huh-7 [10]) was 64%. The Kd [11] was 439 nM, the inhibition (microRNA 122 [12]) was 59% and the EC50 (microRNA 122 [13]) was 11000 nM. For the same compound, the inhibition (Huh-7 [14]) was “Active” and the inhibition (HEK293) was 50%.
`COc1cc2c(cc1S(=O)(=O)n1cnc(C)c1)CCCC2` showed an Activity (microRNA 122 [1]) of 33.3%.
In the case of `COc1cc(C)c(C(C)C)cc1S(=O)(=O)Nc1ccccn1`, the Activity (microRNA 122 [1]) is reported as 88% and the residual activity (Renilla) is reported as 8%.
In the case of `COc1cc(C)c(C(C)C)cc1S(=O)(=O)Nc1ccccc1`, the Activity (microRNA 122 [1]) is reported as 47%.
`C#CCOc1cc(C)c(C(C)C)cc1S(=O)(=O)n1cnc(C)c1` showed an Activity (microRNA 122 [1]) of 50% and a residual activity (Renilla) of 97%.
`COc1cc(C)c(C(C)C)cc1S(=O)(=O)n1ccc2ccccc21` showed an Activity (microRNA 122 [1]) of 55% and a residual activity (Renilla) of 94%.
In the case of `COc1cc(C)c(C(C)C)cc1S(=O)(=O)n1cnc([N+](=O)[O-])c1`, the Activity (microRNA 122 [1]) is reported as 61.1% and the residual activity (Renilla) is reported as 67%.
For `COc1cc(C)c(C)cc1S(=O)(=O)n1cnc(C)c1`, the Activity (microRNA 122 [1]) was 32%.
`Cc1ccc([N+](=O)[O-])cc1S(=O)(=O)n1c(C)nc2ccccc21` gave a Kd [11] of 832 nM and an inhibition (HEK293) of 50%.
`CCOc1cc(C)c(C(C)C)cc1S(=O)(=O)n1cnc(C)c1` showed an Activity (microRNA 122 [1]) of 74% and a residual activity (Renilla) of 70%.
In the case of `COc1cc(C)c(C(C)C)cc1S(=O)(=O)N(C)c1ccc(C)cc1`, the Activity (microRNA 122 [1]) is reported as 82%, the residual activity (Renilla) is reported as 100% and the Activity [2] is reported as 218%.
For `COc1cc(C)c(C(C)C)cc1S(=O)(=O)N(C)c1cccc(C)c1C`, the Activity (microRNA 122 [1]) was 80%, the residual activity (Renilla) was 93% and the Activity [2] was 225%.
With `COc1cc(C)c(C(C)C)cc1S(=O)(=O)n1cnc(-c2ccccc2)c1` the Activity (microRNA 122 [1]) was 35%.
Work on `COc1cc(C)c(C(C)C)cc1S(=O)(=O)N(C)C` yielded an Activity (microRNA 122 [1]) of 42%.
For `COc1cc(C)c(C(C)C)cc1S(=O)(=O)N(C)c1cc(C)ccc1C`, the Activity (microRNA 122 [1]) was 77%, the residual activity (Renilla) was 100% and the Activity [2] was 245%.
`COc1cc(C)c(C(C)C)cc1S(=O)(=O)N(C)c1ncccc1C` showed an Activity (microRNA 122 [1]) of 64%, a residual activity (Renilla) of 100% and an Activity [2] of 87%.
`COc1cc(C)c(C(C)C)cc1S(=O)(=O)N(C)c1cccc(C)n1` showed an Activity (microRNA 122 [1]) of 107%, a residual activity (Renilla) of 100% and an Activity [2] of 117%.
Work on `COc1cc(C)c(C(C)C)cc1S(=O)(=O)n1cc(C)cn1` yielded an Activity (microRNA 122 [1]) of 32%.
